# Results taken from the RNAGym collection of RNA variant scans (doi:10.1126/science.aae0568).
# Fewer inactive variants are shown than the library holds.
# B1: tRNA (parent)
# chain: GUUCCGUUGGCGUAAUGGUAACGCGUCUCCCUCCUAAGGAGAAGACUGCGGGUUCGAGUCCCGUACGGAACG
# Variants of: B1
# Experiment: yeast fitness relative to wild type (ratio to wild type); higher = fitter; tRNA-Arg(CCU), competitive growth, 37 C, YPD
# In short: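 For this measurement, the tRNA-Arg(CCU) gene was varied by chemical synthesis at a 3% per-site mutation rate across 69 sites, and each variant was placed at the native genomic locus in Saccharomyces cerevisiae. The pooled strains went through a 24-hour competition in YPD at 37°C in six parallel replicates, with amplicons from start and end populations read by 100-nucleotide paired-end sequencing. Darwinian fitness relative to wild type followed from the change in each genotype's frequency. Genotypes needed ≥ 100 starting reads, and estimates < 0.5 were set to 0.5.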
row,Variant,yeast fitness
1,A65C A70U,1.06
2,A65C A70G,1.06
3,U64G C66U,0.669
4,C66G A69C,0.782
5,C66G A69U,0.746
6,G63A C66U,0.826
7,A65U A70C,0.823
8,C62U G63A A70C,0.583
9,G67C A70U,0.904
10,A65G C66G,0.897
11,C66U A69C,0.743
12,C66U A69U,0.831
13,C60U C62U,0.659
14,C61G G68A,0.677
15,C61G G68U,0.558
16,U64C C66A,0.832
17,G68A,0.963
18,C62G C66U,0.652
19,U64C G68U,1.01
20,C66U G68A,0.871
21,C60U C61U,0.717
22,G63C C66G,0.709
23,G63C C66U,0.666
24,C61G A69C,0.748

row,Variant,yeast fitness
1,C61G A69G,0.567
2,A65G G68C,0.859
3,G68A A69U,0.791
4,G68A A69G,0.827
5,G63C A70C,0.744
6,C66U A70G,0.973
7,U64A G67A,0.84
8,U64A A65C G68A,0.526
9,C62A G67A,0.817
10,C62A G67C,0.81
11,G67A A70C,0.901
12,C61U G63A,0.874
13,C61A U64A A69U,0.558
14,C66A A70U,0.603
15,C62G A65G,0.811
16,C62G A65C,0.6
17,C61U U64G,0.674
18,C62U A69G,0.918
19,C62U A69C,1.02
20,G63C G68C,0.761
21,G63C G68U,0.568
22,C61A C66A,0.627
23,C61A C66U,0.691
24,C62A G63A A70C,0.54

row,Variant,yeast fitness
1,C61U G67C,0.892
2,C66A G67A,0.557
3,C61A C66U A69C,0.601
4,C61A A65G G68A,≤ 0.5
5,G67A A69G,0.974
6,U64A A69G,0.719
7,C61A A70U,0.673
8,G67U A69C,0.795
9,A65C A69G A70U,0.519
10,U64C A65U,0.928
11,U64C A65G,0.86
12,U64C A69C A70U,0.757
13,C62U A65C,0.914
14,C62U A65G,0.886
15,C61A G68U,0.534
16,C61A G68C,0.607
17,C61U A65C,0.864
18,C61A A65G,0.595
19,C60U G68C,0.752
20,C62G G63C A65U,≤ 0.5
21,C61U C66A,0.644
22,C61U C62U,0.748
23,C61U C62G,0.718
24,C60U G67C,0.828

row,Variant,yeast fitness
1,C60U G67U,0.678
2,U64A A65U,0.718
3,C66G G68C,0.634
4,A65C G67A,0.692
5,G63C G67U,0.677
6,G63C G67C,0.605
7,C61G G67C G68A,0.611
8,C62G A70G,0.752
9,C62G A70U,0.637
10,C61A U64C,0.801
11,C66G A70U,0.724
12,C61U A65U C66U,≤ 0.5
13,C61G A65U,0.651
14,C62A A69U,0.652
15,C62A A69C,0.78
16,C62U G68C,0.812
17,C62A G68C,0.875
18,C62A G68A,0.797
19,C62A G63C,0.661
20,C62A G63A,0.578
21,U64C G67A,0.802
22,U64C G67C,0.938
23,C62G G68A,0.56
24,C62G G68U,0.707

row,Variant,yeast fitness
1,C62G G68C,0.592
2,C66U G67C,0.934
3,A65G C66G A70G,≤ 0.5
4,C61U A65C G67A G68A,≤ 0.5
5,G67C A69U,0.896
6,U64G A70C,0.755
7,G63C A65C,0.638
8,G63C A65G,0.594
9,C62U G67A,0.849
10,U64G G68A,0.678
11,G63A U64G,0.8
12,U64G A69G,0.789
13,U64G A69C,0.616
14,G63A G68A,0.843
15,G63A G68C,0.883
16,A65U G67A,0.839
17,C61U A69G,0.878
18,A65U G68C,0.625
19,A65U G68U,0.99
20,G68A A70C,0.861
21,G68A A70U,1.21
22,C61A C62G,0.619
23,A65U A69U,0.967
24,A65U A69C,0.845

row,Variant,yeast fitness
1,C61G G67A,0.592
2,C61G G67C,0.61
3,C62A A65U C66U,≤ 0.5
4,G63A A65G,0.889
5,C60U C61U U64G,0.677
6,C60U C66G,0.687
7,C60U C66A,0.619
8,C60U G63C,0.572
9,C66A A69U,0.693
10,C61G A70C,0.763
11,C60U U64A,0.656
12,C61A G67A A69C,0.524
13,C61U U64A A69G,0.597
14,U64A A70U,0.884
15,U64A A70G,0.711
16,A65G G67A,1.03
17,C61U A70C,0.939
18,C61U A70G,0.979
19,A65G A70C,0.889
20,G63A A65G A69U,0.609
21,C60U C62U A70C,0.539
22,C61A A69C,0.631
23,C61A A69U,0.816
24,G63U C66A A69U,≤ 0.5

row,Variant,yeast fitness
1,C61A,0.707
2,C61U,1.01
3,C61G,0.688
4,C62A,0.72
5,C62U,0.994
6,C62G,0.924
7,C61U G63U G68A,0.529
8,G67U A70U,0.933
9,G63A A70G,0.804
10,A65C A69G,0.939
11,A65C A69C,0.727
12,A65C A69U,0.921
13,G67A G68A,0.85
14,C62A C66A,0.51
15,C62A A70U,0.858
16,U64A A65G G67U,0.709
17,C62U A70C,0.91
18,C66A G68C,0.678
19,C61G U64G,0.651
20,C61G U64C,0.579
21,G63A G67U,0.686
22,C62G A69C,0.617
23,U64G A65U,0.648
